From ChEMBL document CHEMBL3352789, “Chemical and computational methods for the characterization of covalent reactive groups for the prospective design of irreversible inhibitors” (J Med Chem, 2014)

Legend:
[1] = Reactivity of covalent reactive group using GSH reaction assessed as pseudo-first-order reaction at 37 degC by nuclear magnetic resonance spectroscopy
Method in brief: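 Electrophile standard at 2 mM and GSH solution at 20 mM, both in 100 mM phosphate pH 7.4 with 10% D2O, combined in an NMR tube. 1D 1H spectra with presaturation were acquired hourly for about 19 h. Pseudo-first-order k came from the natural log of the electrophile resonance area versus time, converted to t1/2.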

[2] = Reactivity of covalent reactive group using GSH reaction assessed as pseudo-first-order reaction at 37 degC by mass spectrometry
Method in brief: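 Automated liquid handler at 37 °C under N2 with degassed solutions. The mix holds 1 mM electrophile, 10 mM GSH and 0.10 mM indoprofen internal standard in 100 mM potassium phosphate pH 7.4:ACN 90:10. Sampling was hourly for 7 h, each sample diluted 10-fold in water. Pseudo-first-order k gives t1/2. Controls had no GSH.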

[3] = Reactivity of covalent reactive group using GSH reaction assessed as pseudo-first-order reaction at 60 degC by mass spectrometry
[4] = GSH reactivity assessed as reaction half life through transition state modeling at pH 7.4; type: physicochemical; settings: glutathione (GSH) reaction mixture

| SMILES | K [1] [×10⁻³ /min] | K [2] [×10⁻³ /min] | K [3] [×10⁻³ /min] | half-life [4] [h] |
| --- | --- | --- | --- | --- |
| CC1CCCN1C#N (stereo unspecified) | 0.6 | – | – | – |
| N#CN1CCCCC1 | 0.8 | – | – | – |
| C=C(C)S(=O)(=O)NC | – | < 0.2 | 0.4 | – |
| CNC(=O)CBr | – | > 140 | – | < 0.08 |
| C=CC(=O)NC | 0.7 | – | – | 17 |
| CNC(=O)CCl | – | 3.6 | – | 3.2 |
| C=C(C)C(=O)Nc1ccccc1 | – | – | 0.2 | – |
| CNC(=O)C1=CCCC1 | – | – | < 0.2 | – |
| C/C=C(\C)S(=O)(=O)NC | – | – | < 0.2 | – |
| C=CC(=O)N1CCCCC1 | – | 0.4 | – | – |
| N#CN1CCCC1 [CYANO-PYRROLIDINE] | 5.3 | – | – | 2.2 |
| CNC(=O)C1=CCC1 | – | – | 0.6 | – |
| C=CC(=O)NCc1cccc(OC)c1 | – | 0.4 | – | – |
| CN1CCC=CS1(=O)=O | – | 0.2 | – | – |
| CN1CC=CC1=O | – | 0.4 | – | – |
| CC#CC(=O)NC | 0.3 | – | – | – |
| CNC(=O)C(C)Cl (stereo unspecified) | – | – | 0.6 | – |
| N#Cc1ccccn1 | 0.5 | – | – | 25 |
| CNC(=O)/C=C/CN1CCOCC1 | – | – | – | 28 |
| CN1CC=CS1(=O)=O | – | 0.4 | – | – |
